Source: ChEMBL document CHEMBL4304834, “3-Amino-chromanes and Tetrahydroquinolines as Selective 5-HT2B, 5-HT7, or σ1 Receptor Ligands” (ACS Med Chem Lett, 2019)

Legend:
Assay type in all cases: cell-based
[1] = target: 5-hydroxytryptamine receptor 1E (Homo sapiens, UniProt P28566); assay: Displacement of [3H]-HT from human recombinant 5-HT1E receptor expressed in stable HEK cells after 90 mins by microbeta scintillation counting method
Procedure, shortened: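 Radioligand binding run by the NIMH Psychoactive Drug Screening Program. […] Otherwise Ki comes from sigmoidal curve fits of triplicate measurements in a single experiment, or is averaged over repeated experiments each run in triplicate.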

[2] = target: T1, Alpha-1B adrenergic receptor (Homo sapiens, UniProt P35368); assay: Displacement of [3H]-Prazosin from human recombinant adrenergic Alpha1B receptor expressed in HEKT cells after 90 mins by microbeta scintillation counting method
T1 sequence (P35368 whole entry): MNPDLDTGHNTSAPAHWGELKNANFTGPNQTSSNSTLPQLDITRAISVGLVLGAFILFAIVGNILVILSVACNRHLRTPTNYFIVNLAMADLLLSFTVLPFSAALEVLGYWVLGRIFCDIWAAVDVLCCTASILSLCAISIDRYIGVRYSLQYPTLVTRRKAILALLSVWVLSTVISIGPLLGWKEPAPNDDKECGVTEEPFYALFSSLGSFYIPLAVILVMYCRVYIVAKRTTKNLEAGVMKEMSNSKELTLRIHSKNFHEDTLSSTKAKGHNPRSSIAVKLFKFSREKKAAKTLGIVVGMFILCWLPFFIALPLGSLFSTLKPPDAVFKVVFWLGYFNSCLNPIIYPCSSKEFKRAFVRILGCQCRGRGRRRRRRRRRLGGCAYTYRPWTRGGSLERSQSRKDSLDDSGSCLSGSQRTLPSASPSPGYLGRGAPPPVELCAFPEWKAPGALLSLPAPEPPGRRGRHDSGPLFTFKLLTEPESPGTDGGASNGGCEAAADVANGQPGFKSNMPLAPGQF
Procedure, shortened: (§1)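 Radioligand binding was run by the NIMH Psychoactive Drug Screening Program. Compounds were first screened at 10 μM. Those giving ≥50% binding were taken to full competition curves. Ki is reported as pKi from a sigmoidal curve fit of triplicate measurements in a single experiment; the error is the curve-fit error.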

D(3) dopamine receptor = D(3) dopamine receptor (Homo sapiens, UniProt P35462); assay: Displacement of [3H]-N-methylspiperone from human recombinant dopamine D3 receptor expressed in HEKT cells after 90 mins by microbeta scintillation counting method
Sequence of D(3) dopamine receptor (P35462 whole entry): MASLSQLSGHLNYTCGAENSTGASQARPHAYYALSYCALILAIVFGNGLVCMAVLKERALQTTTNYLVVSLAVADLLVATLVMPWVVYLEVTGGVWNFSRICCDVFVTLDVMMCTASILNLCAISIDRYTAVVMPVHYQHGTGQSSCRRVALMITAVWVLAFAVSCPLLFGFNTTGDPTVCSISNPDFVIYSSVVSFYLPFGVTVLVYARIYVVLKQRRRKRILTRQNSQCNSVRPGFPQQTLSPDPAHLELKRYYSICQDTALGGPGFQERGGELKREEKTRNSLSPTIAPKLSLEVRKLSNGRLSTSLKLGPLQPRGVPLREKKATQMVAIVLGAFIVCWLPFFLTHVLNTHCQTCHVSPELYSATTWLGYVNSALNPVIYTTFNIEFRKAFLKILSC
Procedure, shortened: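 Radioligand binding run by the NIMH Psychoactive Drug Screening Program. Otherwise Ki comes from sigmoidal curve fits of triplicate measurements in a single experiment, or is averaged over repeated experiments each run in triplicate.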

Histamine H3 receptor = Histamine H3 receptor (Homo sapiens, UniProt Q9Y5N1); assay: Displacement of [3H]-alpha-methylhistamine from human recombinant histamine H3 receptor expressed in Flp-In HEK cells after 90 mins by microbeta scintillation counting method; procedure, shortened: as §1
Sequence of Histamine H3 receptor (Q9Y5N1 whole entry): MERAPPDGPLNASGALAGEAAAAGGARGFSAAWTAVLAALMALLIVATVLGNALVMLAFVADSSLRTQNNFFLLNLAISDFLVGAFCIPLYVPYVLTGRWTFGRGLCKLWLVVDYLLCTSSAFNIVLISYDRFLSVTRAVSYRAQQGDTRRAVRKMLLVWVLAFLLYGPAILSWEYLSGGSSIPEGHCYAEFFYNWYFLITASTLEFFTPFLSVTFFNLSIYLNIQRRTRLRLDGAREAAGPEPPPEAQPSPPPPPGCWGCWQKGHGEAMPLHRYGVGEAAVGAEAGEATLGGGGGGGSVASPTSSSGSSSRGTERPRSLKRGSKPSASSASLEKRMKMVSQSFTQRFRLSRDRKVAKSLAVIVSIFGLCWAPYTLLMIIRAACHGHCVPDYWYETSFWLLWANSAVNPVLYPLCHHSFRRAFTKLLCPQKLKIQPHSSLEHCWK

[3] = target: T2, Muscarinic acetylcholine receptor M2 (Homo sapiens, UniProt P08172); assay: Displacement of [3H]-QNB/[3H]-NMS from human recombinant Muscarinic acetylcholine M2 receptor expressed in stable CHO cells after 90 mins by microbeta scintillation counting method; procedure, shortened: as §1
T2 sequence (P08172 whole entry): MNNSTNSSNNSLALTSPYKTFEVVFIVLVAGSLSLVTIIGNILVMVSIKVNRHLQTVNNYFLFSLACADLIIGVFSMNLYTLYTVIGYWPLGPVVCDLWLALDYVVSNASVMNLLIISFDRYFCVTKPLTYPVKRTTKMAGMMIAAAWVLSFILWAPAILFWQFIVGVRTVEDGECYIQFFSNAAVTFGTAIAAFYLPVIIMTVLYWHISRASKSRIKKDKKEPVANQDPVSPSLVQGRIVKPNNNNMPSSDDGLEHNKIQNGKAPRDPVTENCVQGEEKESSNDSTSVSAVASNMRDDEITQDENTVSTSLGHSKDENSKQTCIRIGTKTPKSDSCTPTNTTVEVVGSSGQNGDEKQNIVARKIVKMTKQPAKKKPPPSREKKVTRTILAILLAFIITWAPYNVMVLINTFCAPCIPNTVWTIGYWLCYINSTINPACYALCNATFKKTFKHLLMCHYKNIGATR

[4] = target: T3, Muscarinic acetylcholine receptor M5 (Homo sapiens, UniProt P08912); assay: Displacement of [3H]-QNB/[3H]-NMS from human recombinant Muscarinic acetylcholine M5 receptor expressed in stable CHO cells after 90 mins by microbeta scintillation counting method; procedure, shortened: as §1
T3 sequence (P08912 whole entry): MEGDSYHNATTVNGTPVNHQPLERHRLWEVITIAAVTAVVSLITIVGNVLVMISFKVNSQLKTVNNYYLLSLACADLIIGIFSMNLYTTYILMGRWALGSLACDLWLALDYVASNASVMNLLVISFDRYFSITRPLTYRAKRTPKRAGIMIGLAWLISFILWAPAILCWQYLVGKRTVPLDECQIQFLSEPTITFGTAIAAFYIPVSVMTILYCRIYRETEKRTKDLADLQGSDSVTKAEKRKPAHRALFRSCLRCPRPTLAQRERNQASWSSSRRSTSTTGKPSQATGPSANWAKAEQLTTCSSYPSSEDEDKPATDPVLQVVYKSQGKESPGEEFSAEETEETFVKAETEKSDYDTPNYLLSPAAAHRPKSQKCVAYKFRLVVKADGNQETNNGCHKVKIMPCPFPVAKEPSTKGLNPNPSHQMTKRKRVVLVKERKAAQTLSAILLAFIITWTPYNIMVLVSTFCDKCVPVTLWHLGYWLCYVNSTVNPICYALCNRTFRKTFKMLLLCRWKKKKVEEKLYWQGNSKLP

[5] = target: T4, Alpha-1B adrenergic receptor (Homo sapiens) (UniProt P35368); assay: Displacement of [3H]-Prazosin from human recombinant adrenergic Alpha1B receptor expressed in HEKT cells at 10 uM after 90 mins by microbeta scintillation counting method relative to control
T4 sequence (whole entry): T1 sequence (P35368 whole entry)

[6] = target: T5, Alpha-2C adrenergic receptor (Homo sapiens) (UniProt P18825); assay: Displacement of [3H]-Rauwolscine from human recombinant adrenergic Alpha2C receptor expressed in stable MDCK cells at 10 uM after 90 mins by microbeta scintillation counting method relative to control
T5 sequence (whole entry): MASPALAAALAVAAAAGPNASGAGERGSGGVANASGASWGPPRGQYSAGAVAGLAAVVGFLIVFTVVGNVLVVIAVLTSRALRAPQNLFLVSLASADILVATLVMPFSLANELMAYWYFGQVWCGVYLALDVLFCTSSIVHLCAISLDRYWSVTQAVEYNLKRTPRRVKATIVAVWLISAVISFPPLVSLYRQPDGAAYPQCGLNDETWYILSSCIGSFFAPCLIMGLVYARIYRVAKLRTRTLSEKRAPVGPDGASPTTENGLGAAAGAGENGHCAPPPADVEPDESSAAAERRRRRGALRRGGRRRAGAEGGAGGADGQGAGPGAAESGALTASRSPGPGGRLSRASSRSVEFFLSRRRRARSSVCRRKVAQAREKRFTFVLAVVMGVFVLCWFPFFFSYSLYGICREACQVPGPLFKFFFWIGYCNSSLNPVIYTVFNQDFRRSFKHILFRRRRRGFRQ

[7] = target: Muscarinic acetylcholine receptor M3 (Homo sapiens, UniProt P20309); assay: Displacement of [3H]-QNB/[3H]-NMS from human recombinant Muscarinic acetylcholine M3 receptor expressed in stable CHO cells at 10 uM after 90 mins by microbeta scintillation counting method relative to control
Sequence of Muscarinic acetylcholine receptor M3 (P20309 whole entry, looked up): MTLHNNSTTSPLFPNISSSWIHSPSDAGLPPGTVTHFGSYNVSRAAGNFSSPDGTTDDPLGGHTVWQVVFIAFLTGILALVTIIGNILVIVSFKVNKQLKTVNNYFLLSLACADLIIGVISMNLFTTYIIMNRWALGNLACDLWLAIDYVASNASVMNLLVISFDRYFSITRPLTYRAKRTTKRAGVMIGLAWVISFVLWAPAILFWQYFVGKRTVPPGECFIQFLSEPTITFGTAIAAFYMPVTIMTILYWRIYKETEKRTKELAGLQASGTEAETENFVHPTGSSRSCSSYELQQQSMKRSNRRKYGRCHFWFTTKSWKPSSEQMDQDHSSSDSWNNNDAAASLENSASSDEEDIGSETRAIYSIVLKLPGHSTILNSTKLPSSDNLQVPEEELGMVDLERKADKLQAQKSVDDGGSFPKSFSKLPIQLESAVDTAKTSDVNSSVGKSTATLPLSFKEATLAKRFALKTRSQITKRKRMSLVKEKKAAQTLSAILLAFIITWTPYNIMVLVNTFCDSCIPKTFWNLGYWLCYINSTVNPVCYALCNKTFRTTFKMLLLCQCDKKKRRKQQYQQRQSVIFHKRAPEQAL

Sequence of 5-hydroxytryptamine receptor 1E (P28566 whole entry): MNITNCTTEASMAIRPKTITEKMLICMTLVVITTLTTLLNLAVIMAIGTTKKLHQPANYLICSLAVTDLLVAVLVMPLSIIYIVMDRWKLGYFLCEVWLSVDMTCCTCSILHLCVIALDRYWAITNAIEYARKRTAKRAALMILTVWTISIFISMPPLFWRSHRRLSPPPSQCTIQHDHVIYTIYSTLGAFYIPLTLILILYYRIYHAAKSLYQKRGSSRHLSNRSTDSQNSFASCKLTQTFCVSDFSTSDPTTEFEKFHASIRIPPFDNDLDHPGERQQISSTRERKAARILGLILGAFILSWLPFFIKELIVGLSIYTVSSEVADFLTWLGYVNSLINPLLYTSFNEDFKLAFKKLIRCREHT

SMILES | Ki [1] [µM] | Ki [2] [µM] | Ki (D(3) dopamine receptor) [µM] | Ki (Histamine H3 receptor) [µM] | Ki [3] [µM] | Ki [4] [µM] | inhibition [5] [%] | inhibition [6] [%] | inhibition [7] [%]
CC[C@H]1c2cc(OC)ccc2CC[C@@]1(C)N (racemic) | > 10 | > 10 | > 10 | > 10 | > 10 | > 10 | < 50 | < 50 | < 50
CC[C@H]1c2cc(C)ccc2OC[C@@]1(C)N (racemic) | > 10 | > 10 | > 10 | > 10 | > 10 | > 10 | < 50 | < 50 | < 50
CC[C@H]1c2ccccc2N(c2ccccc2)C[C@@]1(C)N (racemic) | > 10 | > 10 | – | 3.98 | > 10 | > 10 | – | – | –
C[C@@]12CN(c3ccccc3)c3ccccc3[C@@H]1CCN2 (racemic) | > 10 | > 10 | – | – | > 10 | > 10 | – | – | –
COc1cc(OC)c2c(c1)OC[C@@]1(C)NCC[C@@H]21 (racemic) | > 10 | > 10 | > 10 | – | > 10 | > 10 | < 50 | < 50 | < 50
